Assay results as given in ChEMBL document CHEMBL5316332 (J Med Chem, 2023).
The source made the active and inactive calls. The calls are words filed in the database; no cut-off is given here.

Assays:
[1] = target: T1, Bone morphogenetic protein receptor type-2 (Homo sapiens) (UniProt Q13873); experiment: Inhibition of human BMPR2 at 1 uM by DiscoveRx Kinomescan method
T1 sequence (whole entry): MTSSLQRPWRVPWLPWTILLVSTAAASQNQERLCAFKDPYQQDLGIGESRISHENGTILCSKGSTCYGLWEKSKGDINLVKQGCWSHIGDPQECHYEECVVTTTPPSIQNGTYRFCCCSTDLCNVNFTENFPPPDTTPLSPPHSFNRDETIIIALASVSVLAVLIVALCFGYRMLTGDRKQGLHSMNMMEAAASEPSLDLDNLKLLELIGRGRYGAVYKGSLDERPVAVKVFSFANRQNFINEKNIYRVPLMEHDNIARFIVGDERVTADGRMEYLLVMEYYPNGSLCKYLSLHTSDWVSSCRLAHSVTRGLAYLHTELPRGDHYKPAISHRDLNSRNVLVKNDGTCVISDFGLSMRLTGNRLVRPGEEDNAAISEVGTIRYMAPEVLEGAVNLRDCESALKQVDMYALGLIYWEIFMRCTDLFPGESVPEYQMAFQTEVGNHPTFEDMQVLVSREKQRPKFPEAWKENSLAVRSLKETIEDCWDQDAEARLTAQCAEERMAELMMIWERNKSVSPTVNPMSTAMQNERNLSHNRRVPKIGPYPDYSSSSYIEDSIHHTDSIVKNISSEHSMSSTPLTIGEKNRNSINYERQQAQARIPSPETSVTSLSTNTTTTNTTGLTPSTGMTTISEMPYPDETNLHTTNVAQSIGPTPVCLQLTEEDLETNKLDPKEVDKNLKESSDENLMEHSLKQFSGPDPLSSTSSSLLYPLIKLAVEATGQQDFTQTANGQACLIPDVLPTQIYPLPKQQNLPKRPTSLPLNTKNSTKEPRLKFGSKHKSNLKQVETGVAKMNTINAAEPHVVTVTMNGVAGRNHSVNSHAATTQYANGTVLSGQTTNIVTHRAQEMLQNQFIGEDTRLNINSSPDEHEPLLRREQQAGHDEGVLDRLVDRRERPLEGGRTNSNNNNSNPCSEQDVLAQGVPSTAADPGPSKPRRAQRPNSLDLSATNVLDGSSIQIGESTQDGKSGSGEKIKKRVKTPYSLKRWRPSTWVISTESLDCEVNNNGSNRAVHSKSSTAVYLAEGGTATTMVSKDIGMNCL
Method in brief: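 Outsourced KINOMEscan panel of 403 kinases, with compound at 1 μM.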

[2] = target: T2, Activin receptor type-1 (Homo sapiens) (UniProt Q04771); experiment: Inhibition of ACVR1 (unknown origin) by LanthaScreen TR-FRET assay
T2 sequence (whole entry): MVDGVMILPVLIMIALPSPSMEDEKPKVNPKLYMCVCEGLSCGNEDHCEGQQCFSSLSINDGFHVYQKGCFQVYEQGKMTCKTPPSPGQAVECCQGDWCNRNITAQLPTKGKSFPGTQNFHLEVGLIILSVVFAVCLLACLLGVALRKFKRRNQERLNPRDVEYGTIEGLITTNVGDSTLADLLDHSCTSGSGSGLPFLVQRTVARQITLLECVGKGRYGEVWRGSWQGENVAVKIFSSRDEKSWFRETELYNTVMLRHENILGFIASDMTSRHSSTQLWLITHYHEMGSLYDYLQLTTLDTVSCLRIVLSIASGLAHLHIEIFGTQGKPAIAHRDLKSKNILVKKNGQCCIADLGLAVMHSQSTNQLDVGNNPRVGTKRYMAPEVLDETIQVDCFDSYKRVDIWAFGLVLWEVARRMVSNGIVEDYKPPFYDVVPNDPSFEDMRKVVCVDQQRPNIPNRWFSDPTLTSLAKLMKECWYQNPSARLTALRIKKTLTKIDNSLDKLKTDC
Method in brief: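 Outsourced SelectScreen profiling using a LanthaScreen TR-FRET binding format, in which a tight-binding tracer is displaced from the kinase.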

inhibition [1]	inhibition [2]	Structure (SMILES)
Active		CNC(=O)[C@@H]1CC[C@@H](n2c(-c3ccc4cnccc4c3)nc3ccc(C(=O)NCc4cccc(C(N)=O)c4)cc32)C1
	inactive	COc1cnc(Nc2cccc(S(N)(=O)=O)c2)nc1N1CCN(c2ccccc2)C(=O)C1
